According to ChEMBL document CHEMBL1141088, “A new pyridazine series of GABAA alpha5 ligands” (J Med Chem, 2005):

Legend:
[1] = molecular target: GABA-A receptor; alpha-3/beta-3/gamma-2 (Homo sapiens) (UniProt P18507+P28472+P34903); assay: Maximum inhibition of GABA EC20 response at GABA-A receptor alpha-3-beta-3-gamma-2,n=3; assay type: protein-complex assay
Outline: (§1)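 Whole-cell patch clamp of L(tk-) cells stably expressing human α1, α3 or α5 β3γ2s, perfused with bicarbonate saline pH 7.2, CsCl pipette solution pH 7.3. Drugs applied by double-barrelled pipette; GABA in 5 s pulses at 30 s intervals. Modulation measured against a GABA EC20 set for each cell; curves fitted to a Hill equation.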

[2] = molecular target: T1, GABA-A receptor; alpha-5/beta-3/gamma-2 (Homo sapiens, UniProt P18507+P28472+P31644); assay: Negative logarithm of effective concentration against GABA-A alpha-5-beta-3-gamma-2 receptor; assay type: protein-complex assay; outline: as §1
T1 sequence (P18507 whole entry): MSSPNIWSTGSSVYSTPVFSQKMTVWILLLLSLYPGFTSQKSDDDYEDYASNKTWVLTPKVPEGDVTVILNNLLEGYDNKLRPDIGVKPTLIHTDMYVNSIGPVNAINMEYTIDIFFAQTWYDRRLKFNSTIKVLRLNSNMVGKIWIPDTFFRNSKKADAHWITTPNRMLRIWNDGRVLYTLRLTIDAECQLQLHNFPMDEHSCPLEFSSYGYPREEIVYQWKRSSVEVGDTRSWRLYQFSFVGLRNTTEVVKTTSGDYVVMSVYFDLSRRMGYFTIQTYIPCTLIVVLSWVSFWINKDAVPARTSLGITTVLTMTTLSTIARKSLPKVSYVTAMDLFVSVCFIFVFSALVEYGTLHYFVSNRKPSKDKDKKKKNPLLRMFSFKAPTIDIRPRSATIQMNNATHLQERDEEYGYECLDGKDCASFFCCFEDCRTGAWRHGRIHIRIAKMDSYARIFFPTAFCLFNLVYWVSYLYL
T1 sequence (P28472 whole entry): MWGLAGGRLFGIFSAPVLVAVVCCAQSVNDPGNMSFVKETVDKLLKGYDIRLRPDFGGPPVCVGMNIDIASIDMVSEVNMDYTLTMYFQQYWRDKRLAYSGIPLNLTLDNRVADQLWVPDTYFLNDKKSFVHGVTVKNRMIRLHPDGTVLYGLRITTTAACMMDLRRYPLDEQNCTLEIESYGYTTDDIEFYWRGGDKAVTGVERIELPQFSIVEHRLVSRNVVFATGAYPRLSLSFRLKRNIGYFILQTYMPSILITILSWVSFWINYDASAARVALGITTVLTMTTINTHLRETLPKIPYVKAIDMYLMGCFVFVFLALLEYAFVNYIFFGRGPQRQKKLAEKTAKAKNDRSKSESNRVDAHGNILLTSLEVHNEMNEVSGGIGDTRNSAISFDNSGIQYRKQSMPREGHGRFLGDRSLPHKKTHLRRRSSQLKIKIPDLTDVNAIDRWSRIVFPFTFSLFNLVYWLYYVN
T1 sequence (P31644 whole entry): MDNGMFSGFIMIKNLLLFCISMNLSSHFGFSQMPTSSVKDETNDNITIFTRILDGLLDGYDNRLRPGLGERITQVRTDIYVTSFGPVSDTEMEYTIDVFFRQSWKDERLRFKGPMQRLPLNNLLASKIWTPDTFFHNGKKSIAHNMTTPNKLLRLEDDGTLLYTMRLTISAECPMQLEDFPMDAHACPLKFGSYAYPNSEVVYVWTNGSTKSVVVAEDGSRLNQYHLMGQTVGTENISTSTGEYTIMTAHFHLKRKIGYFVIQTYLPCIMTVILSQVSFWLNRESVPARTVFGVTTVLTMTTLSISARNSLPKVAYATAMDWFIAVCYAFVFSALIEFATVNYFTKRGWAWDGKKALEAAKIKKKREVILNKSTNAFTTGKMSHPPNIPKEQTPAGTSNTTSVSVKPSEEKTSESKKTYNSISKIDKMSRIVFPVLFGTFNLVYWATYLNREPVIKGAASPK

[3] = Low volume of distribution of compound determined after iv administration at 1 mg/kg dose as a solution(1 mg/mL) in a PEG 300:H2O(3:1); assay type: ADME, organism-based; parameters: dose 1 mg/kg, route intravenous; conditions: rat, in vivo, read-out: Vdss
Outline: (§2)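 Single rat, cannulated, given 100 units heparin, recovered 48 h, fasted overnight. Dosed 1 mg/kg iv bolus (1 mL/kg) in PEG 300:water 3:1. Serial blood sampled to 6 h and plasma analysed by LC-MS/MS with diazepam internal standard. Cl in mL/min/kg from plasma, T1/2 in hours from 1–3 h data, Vdss in L/kg.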

[4] = Clearance of compound determined after iv administration at 1 mg/kg dose as a solution(1 mg/mL) in a PEG 300:H2O(3:1); assay type: ADME, organism-based; parameters: dose 1 mg/kg, route intravenous; conditions: rat, in vivo; outline: as §2
[5] = molecular target: T1, GABA-A receptor; alpha-5/beta-3/gamma-2; assay: Displacement of [3H]-Ro- 15-1788 binding from human recombinant Gamma-aminobutyric acid A receptor alpha-5-beta-3-gamma-2 expressed in mouse fibroblast L(tk-) cells (30 min at 24 degrees C, pH 7.4); assay type: cell-based
Outline: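 Membranes from L(tk-) cells stably expressing human α1, α3 or α5 β3γ2 in 50 mM Tris pH 7.4. [3H]Ro15-1788 at 1.8 nM final, 30 min at 24 °C. Nonspecific binding set with 10 µM flunitrazepam, total binding in 0.1% DMSO. Filtration, scintillation counting. Ki is mean ± SEM of ≥3 independent determinations.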

[6] = molecular target: T2, GABA-A receptor; alpha-5/beta-3/gamma-2 (Homo sapiens) (UniProt P18507+P28472+P31644); assay: Efficacy at GABAA alpha-5-beta-3-gamma-2 receptor expressed in mouse fibroblast L(tk-) cells measured at 300 nM derived from at least three plates/day screened over a minimum of 2 days; assay type: functional, cell-based
Outline: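 FRET membrane-potential (VIPR) assay in L(tk-) cells with receptor expression induced 24 h by 1 µM dexamethasone. Dye-loaded 30 min in low-Cl- HEPES buffer pH 7.4: 4 µM CC2-DMPE, 1 µM DiSBAC2(3), 0.5 mM tartrazine. Basal read 8 s, compound at 300 nM, half-maximal GABA 22 s later, 1 Hz reads. Background-subtracted 460/580 nm ratio, normalized to DMCM as -100%.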

[7] = molecular target: T2, GABA-A receptor; alpha-5/beta-3/gamma-2 (Homo sapiens); assay: Maximum inhibition of GABA EC20 response at GABA-A receptor alpha-5-beta-3-gamma-2, n=4; assay type: protein-complex assay; outline: as §1
[8] = molecular target: GABA-A receptor; alpha-1/beta-3/gamma-2 (Homo sapiens) (UniProt P14867+P18507+P28472); assay: Maximum inhibition of GABA EC20 response at GABA-A receptor alpha-1-beta-3-gamma-2, n=4; assay type: protein-complex assay; outline: as §1
[9] = Half life of compound determined after iv administration at 1 mg/kg dose as a solution(1 mg/mL) in a PEG 300:H2O(3:1); assay type: ADME, organism-based; parameters: dose 1 mg/kg, route intravenous; conditions: rat, in vivo; outline: as §2

SMILES: N#Cc1cccc(-c2cnnc(-c3ccccc3)c2)c1
- Maximum inhibition [1]: -16%
- EC50 [2]: 7.41 nM
- Vd [3]: 1.5 L/kg
- clearance [4]: 36 mL/min/kg
- Ki [5]: 5.2 nM
- Efficacy [6]: -32
- Maximum inhibition [7]: -37%
- Maximum inhibition [8]: -23%
- half-life [9]: 36 min
